Measurements as given in ChEMBL document CHEMBL1250446, “Novel targets for Huntington's disease in an mTOR-independent autophagy pathway” (Nat Chem Biol, 2008).
Calls of active or inactive are those of the source. The calls are words filed in the database; no cut-off is given here.

Legend:
[1] = system: SK-N-SH (Homo sapiens); assay: Induction of autophagy in human SK-N-SH cells expressing EGFP-HDQ74 assessed as reduction in EGFP-HDQ74 aggregation at 1 uM after 48 hrs by densitometric analysis
[2] = system: SK-N-MC; assay: Cytotoxicity against human SK-N-MC cells expressing EGFP-HDQ74 at 1 uM after 48 hrs; assay type: cell-based
[3] = system: COS-7; assay: Induction of autophagy in african green monkey COS7 cells expressing EGFP-HDQ74 assessed as huntingtin mutant aggregation at 10 uM after 48 hrs; assay type: functional, cell-based; conditions: Chlorocebus aethiops
Summary of the method: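 COS-7 cells seeded at 1×10⁵/well for 24 h, then transfected with pEGFP-HDQ74 (1.5 μg/well) using LipofectAMINE for 4 h. Compound added, and cells fixed at 48 h and mounted in DAPI. About 200 EGFP-positive cells per sample were scored for presence of aggregates by a blinded observer. Triplicate, at least twice.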

[4] = system: COS-7; assay: Induction of autophagy in african green monkey COS7 cells expressing PLC-epsilon assessed as calpain activation at 2.5 uM after 30 mins by immunoblotting analysis; assay type: functional, cell-based; conditions: Chlorocebus aethiops
Summary of the method: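 Calpain activation in COS-7 after 30 min exposure, alongside 2.5 μM thapsigargin where applied; immunoblot of the active calpain small subunit.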

[5] = system: COS-7; assay: Inhibition of Gsalpha in african green monkey COS7 cells expressing EGFP-HDQ74/m-calpain assessed as increase in LC3-2 level by autophagy induction assay; assay type: functional, cell-based; conditions: Chlorocebus aethiops
[6] = system: COS-7; assay: Induction of autophagy in african green monkey COS7 cells expressing EGFP-HDQ74/m-calpain assessed as decrease in EGFP-HDQ74 aggregation at 500 uM after 48 hrs; assay type: functional, cell-based; conditions: Chlorocebus aethiops
[7] = system: PC-12; assay: Induction of autophagy in rat stable inducible PC12 cells expressing A53T alpha-synuclein assessed as A53T alpha-synuclein clearance at 2.5 uM after 24 hrs by densitometric analysis in presence of 50 uM ALLM; assay type: functional, cell-based
Summary of the method: (§1)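 Stable inducible PC12 line: A53T α-synuclein (HA-tagged) induced with 1 μg/ml doxycycline for 48 h, then switched off by doxycycline removal for 24 h during treatment. For ALLM (50 μM), 15 min pre-treatment. Anti-HA immunoblot, densitometry relative to actin; DMSO control.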

[8] = system: COS-7; assay: Induction of autophagy in african green monkey COS7 cells expressing EGFP-HDQ74 assessed as EGFP-HDQ74 aggregation at 2.5 uM after 48 hrs; assay type: functional, cell-based; conditions: Chlorocebus aethiops
Summary of the method: (§2)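 COS-7 cells transfected with EGFP-HDQ74 (1.5 μg/well) for 4 h, then exposed for the last 24 h of a 48 h post-transfection period. ALLM (50 μM) was added 15 min before thapsigargin. Cells fixed in 4% PFA with DAPI mount; ~200 EGFP-positive cells per sample scored blinded for aggregates. Triplicate, at least twice; odds ratios.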

[9] = system: COS-7; assay: Induction of autophagy in african green monkey COS7 cells expressing EGFP-HDQ74 assessed as EGFP-HDQ74 aggregation at 2.5 uM after 48 hrs in presence of 50 uM ALLM; assay type: functional, cell-based; conditions: Chlorocebus aethiops
Summary of the method: as §2

[10] = system: COS-7; assay: Induction of autophagy in african green monkey COS7 cells assessed as intracytosolic calcium concentration nu calpain activation assay; assay type: functional, cell-based; conditions: Chlorocebus aethiops
[11] = system: COS-7; assay: Induction of autophagy in african green monkey COS7 cells expressing EGFP-Atg5 assessed as increase in Atg5 level at 2.5 uM after 48 hrs by immunoblotting analysis; assay type: functional, cell-based; conditions: Chlorocebus aethiops
Summary of the method: (§3)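 COS-7 cells co-transfected 4 h with EGFP-Atg5 plus EGFP as transfection control (3:1 ratio), then treated. Atg5 level and cleavage assessed by immunoblotting.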

[12] = system: COS-7; assay: Induction of autophagy in african green monkey COS7 cells assessed as increase in LC-3-2 positive vesicles at 2.5 uM after 2 hrs by immunofluorescence analysis n presence of 400 nM bafilomycin A1; assay type: functional, cell-based; conditions: Chlorocebus aethiops
[13] = system: COS-7; assay: Induction of autophagy in african green monkey COS7 cells assessed as increase in steady state LC-3 positive vesicles at 2.5 uM after 2 hrs by immunofluorescence analysis; assay type: functional, cell-based; conditions: Chlorocebus aethiops
Summary of the method: (§4)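 COS-7 cells treated 2 h, fixed in 4% paraformaldehyde, then immunostained with anti-LC3 and Alexa-conjugated secondary antibodies. LC3-positive vesicles imaged by confocal microscopy (63x oil lens) at room temperature.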

[14] = system: COS-7; assay: Induction of autophagy in african green monkey COS7 cells assessed as increase in LC-3-2 positive vesicles at 2.5 uM after 2 hrs by immunofluorescence analysis; assay type: functional, cell-based; conditions: Chlorocebus aethiops
Summary of the method: as §4

[15] = system: COS-7; assay: Induction of autophagy in african green monkey COS7 cells expressing EGFP-Atg5 assessed as increase in Atg5 level at 10 uM after 48 hrs by immunoblotting analysis; assay type: functional, cell-based; conditions: Chlorocebus aethiops
Summary of the method: as §3

[16] = system: COS-7; assay: Effect on mTOR-signaling in african green monkey COS7 cells assessed as phospho-S6K at 2.5 uM by immunoblotting analysis; assay type: cell-based; conditions: Chlorocebus aethiops
Summary of the method: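 COS-7 cells exposed 24 h (0.2 μM rapamycin as positive control for mTOR inhibition); lysates immunoblotted for phospho-S6K, with densitometry of phospho-S6K relative to total S6K.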

[17] = system: PC-12; assay: Induction of autophagy in rat stable inducible PC12 cells expressing A53T alpha-synuclein assessed as A53T alpha-synuclein clearance at 2.5 uM after 24 hrs by densitometric analysis; assay type: functional, cell-based
Summary of the method: as §1

[18] = system: SK-N-SH (Homo sapiens); assay: Induction of autophagy in human SK-N-SH cells assessed as increase in LC3-2 level at 3 uM after 24 hrs by immunoblotting analysis
[19] = species: Mus musculus; assay: Induction of autophagy in Atg deficient mouse […] expressing EGFP-HDQ74 at 1 uM after 48 hrs; assay type: functional
[20] = system: SK-N-MC; assay: Induction of autophagy in Atg positive human SK-N-MC cells expressing EGFP-HDQ74 at 1 uM after 48 hrs; assay type: functional, cell-based
[21] = system: SK-N-MC; assay: Induction of autophagy in human SK-N-MC cells expressing EGFP-HDQ74 and endogenously I1R/alpha2 AR assessed as decrease in EGFP-HDQ74 aggregation at 1 uM after 24 hrs by densitometric analysis; assay type: functional, cell-based
[22] = system: PC-12; assay: Induction of autophagy in rat stable inducible PC12 cells expressing EGFP-HDQ74 and endogenously I1R assessed as decrease in EGFP-HDQ74 aggregation at 1 uM after 24 hrs by densitometric analysis; assay type: functional, cell-based
[23] = system: PC-12; assay: Induction of autophagy in rat stable inducible PC12 cells assessed as increase in LC3-2 level after 24 hrs by immunoblotting analysis; assay type: functional, cell-based
Summary of the method: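 Endogenous LC3-II in PC12 cells after 24 h exposure; immunoblot densitometry relative to actin.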

[24] = system: PC-12; assay: Induction of autophagy in rat stable inducible PC12 cells expressing A53T alpha-synuclein and endogenously I1R assessed as increase in A53T alpha-synuclein clearance at 1 uM after 24 hrs by densitometric analysis; assay type: functional, cell-based
Summary of the method: (§5)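 Inducible PC12 A53T α-synuclein (HA) cells induced with 1 μg/ml doxycycline for 48 h. Doxycycline then removed for 24 h with compound or DMSO. Remaining protein measured by anti-HA immunoblot, densitometry relative to actin.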

[25] = system: SK-N-MC; assay: Induction of autophagy in human SK-N-MC cells expressing A53T alpha-synuclein and endogenously I1R/alpha2 AR assessed as increase in A53T alpha-synuclein clearance at 1 uM after 24 hrs by densitometric analysis; assay type: functional, cell-based
[26] = system: PC-12; assay: Induction of autophagy in rat stable inducible PC12 cells expressing A53T alpha-synuclein assessed as A53T alpha-synuclein clearance at 500 uM after 24 hrs by densitometric analysis; assay type: functional, cell-based
Summary of the method: as §5

[27] = system: SK-N-SH; assay: Induction of autophagy in human SK-N-SH cells expressing EGFP-HDQ74 assessed as reduction in EGFP-HDQ74 aggregation at 500 uM after 48 hrs by densitometric analysis; assay type: functional, cell-based

CCCCc1oc2ccccc2c1C(=O)c1cc(I)c(OCCN(CC)CC)c(I)c1 [AMIODARONE]
Activity [1]: Active
Activity [2]: Non-toxic

CO[C@@H]1[C@@H]2OP(=O)(O)OC[C@H]2O[C@H]1n1c(Sc2ccc(Cl)cc2)nc2c(N)ncnc21
Activity [3]: inactive
Activity [4]: inactive

O=C(Nc1cc(C(=O)Nc2ccc(S(=O)(=O)O)cc2S(=O)(=O)O)cc(C(=O)Nc2ccc(S(=O)(=O)O)cc2S(=O)(=O)O)c1)Nc1cc(C(=O)Nc2ccc(S(=O)(=O)O)cc2S(=O)(=O)O)cc(C(=O)Nc2ccc(S(=O)(=O)O)cc2S(=O)(=O)O)c1
Activity [5]: Active
Activity [6]: Active

C/C=C(/C)C(=O)O[C@H]1C(C)=C2[C@H]([C@@H]1OC(=O)CCCCCCC)[C@@](C)(OC(C)=O)C[C@H](OC(=O)CCC)[C@@]1(O)[C@H]2OC(=O)[C@@]1(C)O
Activity [7]: Active
Activity [8]: inactive
Activity [9]: Active
Activity [10]: inactive
Activity [11]: Active
Activity [12]: inactive
Activity [13]: Active
Activity [14]: Active
Activity [15]: Active
Activity [16]: inactive
Activity [17]: inactive

CN(C)C(=O)C(CCN1CCC(O)(c2ccc(Cl)cc2)CC1)(c1ccccc1)c1ccccc1 [LOPERAMIDE]
Activity [1]: Active
Activity [2]: Non-toxic

Nc1cc(N2CCCCC2)nc(N)[n+]1[O-] [MINOXIDIL]
Activity [1]: Active
Activity [18]: Active
Activity [2]: Non-toxic
Activity [19]: inactive
Activity [20]: Active

O=C(Nc1ncnc2c1ncn2[C@@H]1O[C@@H]2COP(=O)(O)O[C@H]2[C@H]1O)c1ccccc1
Activity [4]: Active

C1COC(NC(C2CC2)C2CC2)=N1
Activity [21]: Active
Activity [22]: Active
Activity [23]: Dose-dependent effect
Activity [24]: Active
Activity [25]: Active

CCCC(=O)Nc1ncnc2c1ncn2[C@@H]1O[C@@H]2COP(=O)(O)O[C@H]2[C@H]1OC(=O)CCC
Activity [26]: inactive
Activity [27]: inactive
